From ChEMBL document CHEMBL5143598, “Cytotoxic Sesquiterpenoids from Ammoides atlantica Aerial Parts” (J Nat Prod, 2022)
Active and inactive are the calls of the source. The calls are words filed in the database; no cut-off is given here.

Columns and labels:
Jurkat [1] = assay: Antiproliferative activity against human Jurkat cells assessed as reduction in cell viability measured after 48 hrs by colorimetric based MTT assay; type: functional
How it was run: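 Jurkat leukemia cells kept in RPMI with 10% FBS, 2 mM L-glutamine and penicillin/streptomycin at 37 °C, 5% CO2. Plated at 3.5 × 10^3 cells/well and left 24 h, then given fresh medium alone or with serial dilutions (40, 20, 10, 5 μM) for 48 h. Staurosporine 0.2 μM served as positive control. MTT added for 3 h, formazan dissolved in DMF/SDS solution at pH 4.5, OD read at 620 nm. Viability calculated as % of DMSO control. IC50 taken as the concentration giving 50% growth inhibition versus control.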

A549 [2] = assay: Antiproliferative activity against human A549 cells assessed as reduction in cell viability measured after 48 hrs by colorimetric based MTT assay; type: functional; conditions: A549, 48 h
A-375 = assay: Antiproliferative activity against human A-375 cells assessed as reduction in cell viability measured after 48 hrs by colorimetric based MTT assay; type: functional; conditions: A-375, 48 h
MCF7 = assay: Antiproliferative activity against human MCF7 cells assessed as reduction in cell viability measured after 48 hrs by colorimetric based MTT assay; type: functional; conditions: MCF7, 48 h
[3] = Antiproliferative activity against human HaCaT cells assessed as reduction in cell viability measured after 48 hrs by colorimetric based MTT assay
A549 [4] = assay: Induction of apoptosis in human A549 cells assessed as increase accumulation of hypodiploid nuclei cells at 5 to 40 uM measured after 24 hrs by PI staining based flow cytometry analysis; type: functional, cell-based; conditions: dose 5-40 µM
How it was run: (§1)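 A549, Jurkat or HaCaT cells plated at 3 × 10^4 cells/well, left 24 h, then exposed to 40, 20, 10 or 5 μM for 24 h. Staurosporine 0.2 μM served as positive control. Cells washed in PBS and stained 30 min at 4 °C in the dark with PI in 0.1% Triton X-100/0.1% sodium citrate. Analysed by flow cytometry with debris excluded by forward scatter and DNA on a log scale. Read-out is % hypodiploid nuclei. Three independent experiments in triplicate, mean ± SEM, Mann–Whitney U test.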

HaCaT [5] = assay: Induction of apoptosis in human HaCaT cells assessed as increase accumulation of hypodiploid nuclei cells at 5 to 40 uM measured after 24 hrs by PI staining based flow cytometry analysis; type: functional, cell-based; conditions: dose 5-40 µM; how it was run: as §1
HaCaT [6] = assay: Induction of cell cycle arrest in human HaCaT cells assessed as accumulation at G2 phase at 40 uM measured after 24 hrs by PI staining based flow cytometry analysis; type: functional
How it was run: (§2)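 HaCaT or Jurkat cells plated at 3 × 10^4 cells/well, left 24 h, then treated with 40, 20, 10 or 5 μM for 24 h. Staurosporine 0.2 μM served as positive control. DNA stained with PI and 10 000 events per sample acquired by flow cytometry. Percentages of cells in G0/G1, S and G2/M were derived from the DNA profiles. Three independent experiments in triplicate, mean ± SEM, Mann–Whitney U test.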

Jurkat [7] = assay: Induction of cell cycle arrest in human Jurkat cells assessed as accumulation at S phase measured after 24 hrs by PI staining based flow cytometry analysis; type: functional; conditions: dose 5-40 µM, DDE = dose-dependent effect; how it was run: as §2
HaCaT [8] = assay: Induction of apoptosis in human HaCaT cells assessed as increase accumulation of hypodiploid nuclei cells measured after 24 hrs by PI staining based flow cytometry analysis; type: functional, cell-based; conditions: dose 5-40 µM, DDE = dose-dependent effect; how it was run: as §1
Jurkat [9] = assay: Induction of apoptosis in human Jurkat cells assessed as increase accumulation of hypodiploid nuclei cells measured after 24 hrs by PI staining based flow cytometry analysis; type: functional, cell-based; conditions: dose 5-40 µM, DDE = dose-dependent effect; how it was run: as §1
A549 [10] = assay: Induction of apoptosis in human A549 cells assessed as increase accumulation of hypodiploid nuclei cells measured after 24 hrs by PI staining based flow cytometry analysis; type: functional, cell-based; conditions: dose 5-40 µM, DDE = dose-dependent effect; how it was run: as §1

SMILES | IC50 (Jurkat [1]) [µM] | IC50 (A549 [2]) [µM] | IC50 (A-375) [µM] | IC50 (MCF7) [µM] | IC50 at 48 h [3] [µM] | Activity (A549 [4]) | Activity (HaCaT [5]) | Activity (HaCaT [6]) | Activity (Jurkat [7]) | Activity (HaCaT [8]) | Activity (Jurkat [9]) | Activity (A549 [10])
C[C@H]1CC[C@]23O[C@]12C[C@H](C(C)(C)O)CC[C@@]3(C)O (relative stereo) | > 10 | > 10 | > 10 | > 10 | > 10 | – | – | – | – | – | – | –
C=C1C(=O)O[C@@H]2[C@H]1C[C@@H](OC(C)=O)[C@@](C)(O)[C@]13O[C@H]1[C@@H](Cl)[C@](C)(O)[C@H]23 | > 10 | > 10 | > 10 | > 10 | 3.5 | – | – | – | – | – | – | –
C=C1C(=O)O[C@H]([C@H]2C(=O)C=C[C@]2(C)O)[C@@H]1CCC(C)=O | > 10 | > 10 | > 10 | > 10 | > 10 | – | – | – | – | – | – | –
C=C1C(=O)O[C@@H]2C1C[C@@H](OC(C)=O)[C@@](C)(O)[C@@]13O[C@@H]1[C@@H]1O[C@]1(C)[C@H]23 (stereo not given in full) | 5 | > 10 | 3.7 | 9.6 | 1.6 | Active | Active | Active | Dde | Dde | Dde | Dde
CN[C@@H]1C[C@H]2O[C@@](C)([C@@H]1OC)n1c3ccccc3c3c4c(c5c6ccccc6n2c5c31)C(=O)NC4 [STAUROSPORINE] | 3.2 | – | – | – | – | – | – | – | – | – | – | –
C=C(C)[C@@H](O)CC[C@@H](C)C1C[C@H](O)C(C)=C[C@@H]1O (relative stereo) | > 10 | > 10 | > 10 | > 10 | > 10 | – | – | – | – | – | – | –
CC(C)(O)/C=C/[C@H]1OC(=O)C[C@]1(C)O (relative stereo) | > 10 | > 10 | > 10 | > 10 | > 10 | – | – | – | – | – | – | –
CC(=O)O[C@@H]1CC(C)=C2C(=O)C=C(C)[C@@H]2[C@@H](O)[C@H]1C(C)C(=O)O (relative stereo) | > 10 | > 10 | > 10 | > 10 | > 10 | – | – | – | – | – | – | –
C=C1C(=O)O[C@H]2[C@H]1C[C@H](OC(C)=O)[C@](C)(O)[C@@]1(O)[C@@H](O)[C@H]3O[C@@]3(C)[C@H]21 (relative stereo) | > 10 | > 10 | > 10 | > 10 | > 10 | – | – | – | – | – | – | –
C=C1C(=O)O[C@@H]2C1C[C@@H](OC(C)=O)[C@](C)(O)[C@@]13C=C[C@@](C)(OO1)C23 (stereo not given in full) | 4.7 | 4.1 | > 10 | > 10 | 1.7 | – | – | – | – | – | – | –
C=C1C(=O)O[C@H](C2=C(C)[C@@H](O)CC2=O)[C@@H]1CCC(C)=O | 7.7 | 8.9 | > 10 | > 10 | 2.9 | Active | Active | Active | Dde | Dde | Dde | Dde
C=C1[C@@H]2[C@H]3OC(=O)C(COC(C)=O)=C3CC[C@@]2(C)[C@H](O)C[C@@H]1O | > 10 | > 10 | > 10 | > 10 | > 10 | – | – | – | – | – | – | –
C=C1[C@@H]2[C@@H](OC(C)=O)/C(=C(\CO)C(=O)O)CC[C@@]2(C)[C@H](O)C[C@@H]1O | > 10 | > 10 | > 10 | > 10 | > 10 | – | – | – | – | – | – | –
